Measurements from ChEMBL document CHEMBL1124785, “Synthesis, metabolism, and pharmacological activity of 3 alpha-hydroxy steroids which potentiate GABA-receptor-mediated chloride ion uptake in rat cerebral cortical synaptoneurosomes” (1990).

Key:
Rattus norvegicus [1] = organism: Rattus norvegicus; assay: Effect on the potentiation of muscimol-stimulated 36Cl- uptake in rat brain synaptoneurosomes; type: functional
How it was run: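 Cerebral cortex synaptoneurosomes from adult male Sprague-Dawley rats (180-200 g), homogenized in Tris-Hepes buffer pH 7.4 with salts and glucose, filtered and washed. Tubes held 1 mg protein. Steroid plus 3 μM muscimol preincubated 10 min at 30 °C, then 0.5 µCi 36Cl- added. Uptake stopped after 5 s with ice-cold picrotoxin buffer and filtered. Counted by scintillation, in quadruplicate; increase measured over muscimol alone.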

Rattus norvegicus [2] = assay: The recovery of radioactivity 20 min after administration of [3H]- labeled steroids to rat brain; type: functional, organism-based
How it was run: (§1)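 Adult male Sprague-Dawley rats (240-260 g), four per group, were given 100 μCi tritiated steroid by tail vein in ethanol-saline. Blood and brain were collected 20 min later and aliquots counted for radioactivity (dpm/mL plasma, dpm/g brain). The brain/plasma ratio was also taken; means ± SE.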

Rattus norvegicus [3] = assay: The recovery of radioactivity 20 min after administration of [3H]- labeled steroids to rat plasma; type: functional, organism-based; how it was run: as §1
Rattus norvegicus [4] = organism: Rattus norvegicus; assay: Percent of total tritium in extracts of rat brain; type: functional
How it was run: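 Groups of four adult male Sprague-Dawley rats (240-260 g) received 100 μCi 3H-steroid in ethanol-saline by tail vein and were killed after 20 min. Brain was homogenized in chloroform/methanol (2:1) and the extract separated by HPLC (75% aqueous methanol) alongside unlabeled internal standards read at 280 nm. Fraction radioactivity was expressed as % of total brain tritium; means ± SE.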

Structure (SMILES) | Potentiation (Rattus norvegicus [1]) [nM/mg] | also measured
CC(=O)OCC(=O)[C@H]1CC[C@H]2[C@@H]3CC[C@@H]4C[C@H](O)CC[C@]4(C)[C@H]3CC[C@]12C | 10.3 | –
CC1([C@H]2CC[C@H]3[C@@H]4CC[C@@H]5C[C@H](O)CC[C@]5(C)[C@H]4CC[C@]23C)OCCO1 | -0.96 | –
C[C@]12CC[C@@H](O)C[C@@H]1CC[C@@H]1[C@@H]2CC[C@]2(C)[C@@H](C(=O)CO)CC[C@@H]12 | 13.1 | Recovery (Rattus norvegicus [2]): 212000 dpm ml-1; Recovery (Rattus norvegicus [3]): 316000 dpm ml-1; Total tritium (Rattus norvegicus [4]): 48.1%
C[C@]12CC[C@@H](O)C[C@@H]1CC[C@@H]1[C@@H]2CC[C@]2(C)[C@H](C#N)CC[C@@H]12 | -2.1 | –
CC(=O)[C@H]1CC[C@H]2[C@@H]3CC[C@H]4C[C@H](O)CC[C@]4(C)[C@H]3[C@H](O)C[C@]12C | 0.7 | –
CC(=O)O[C@@H]1CC[C@@]2(C)[C@@H](CC[C@@H]3[C@@H]2CC[C@]2(C)[C@@H](C(=O)CO)CC[C@@H]32)C1 | 0.48 | –
CC(=O)[C@H]1CC[C@H]2[C@@H]3CC[C@@H]4C[C@H](O)CC[C@]4(C)[C@H]3[C@H](O)C[C@]12C | 0.98 | –
CC(=O)OCC(=O)[C@H]1CCC2C3CC[C@H]4C[C@H](O)CC[C@]4(C)C3=CC[C@@]21C (some centres undefined) | 0.34 | –
C[C@]12CCC(=O)C[C@@H]1CC[C@@H]1[C@@H]2CC[C@]2(C)C(C(=O)CO)CC[C@@H]12 (some centres undefined) | -1.95 | Total tritium (Rattus norvegicus [4]): 46.1%
C[C@H](O)[C@H]1CC[C@H]2[C@@H]3CC[C@H]4C[C@H](O)CC[C@]4(C)[C@H]3CC[C@]12C | 1.97 | –
CC(=O)O[C@@H]1CC[C@@]2(C)[C@@H](CC[C@@H]3[C@@H]2CC[C@]2(C)[C@@H](C(C)=O)CC[C@@H]32)C1 | 2.57 | –
CC(=O)[C@H]1CCC2C3CCC4=C[C@@H](O)CC[C@]4(C)C3CC[C@@]21C (some centres undefined) | 1.43 | –
CC1([C@H]2CC[C@H]3[C@@H]4CC[C@H]5C[C@H](O)CC[C@]5(C)[C@H]4CC[C@]23C)OCCO1 | 0.16 | –
C[C@]12CC[C@@H](O)C[C@@H]1CC[C@@H]1[C@@H]2CC[C@]2(C)[C@@H](C#N)CC[C@@H]12 | 13 | –
CC(=O)[C@H]1CC[C@H]2[C@@H]3CC[C@H]4C[C@H](O)CC[C@]4(C)[C@H]3CC[C@]12C [BREXANOLONE] | 10.9 | Recovery (Rattus norvegicus [2]): 342000 dpm ml-1; Recovery (Rattus norvegicus [3]): 176000 dpm ml-1; Total tritium (Rattus norvegicus [4]): 50.4%
C[C@]12CC=C3C(CC[C@H]4C[C@H](O)CC[C@]34C)C1CC[C@@H]2C(=O)CO (some centres undefined) | 1.4 | –

Structure (SMILES) | Potentiation (Rattus norvegicus [1]) [nM/mg] | also measured
CC(=O)[C@@H]1CC[C@H]2[C@@H]3CC[C@H]4C[C@H](O)CC[C@]4(C)[C@H]3CC[C@]12C | 1.12 | –
C[C@]12CC[C@@H](O)C[C@H]1CC[C@@H]1[C@@H]2CC[C@]2(C)[C@@H](C(=O)CO)CC[C@@H]12 | 7.7 | –
CC(=O)C1CC[C@H]2[C@@H]3CC[C@H]4CC(=O)CC[C@]4(C)[C@H]3CC[C@]12C (some centres undefined) | 2.63 | Total tritium (Rattus norvegicus [4]): 40.6%
CC(=O)[C@H]1CCC2C3CC[C@H]4C[C@H](O)CC[C@]4(C)C3=CC[C@@]21C (some centres undefined) | 1.23 | –
CC(=O)OCC(=O)[C@H]1CC[C@H]2[C@@H]3CC[C@H]4C[C@H](OC(C)=O)CC[C@]4(C)[C@H]3CC[C@]12C | 1.37 | –
C[C@]12CC[C@@H](O)C[C@@H]1CC[C@@H]1[C@@H]2CC[C@]2(C)C(=O)CC[C@@H]12 [ANDROSTERONE] | 7 | –
CC(=O)[C@H]1CC[C@H]2[C@@H]3CCC4=C[C@H](O)CC[C@]4(C)[C@H]3CC[C@]12C | 10.4 | –
C[C@]12CC[C@@H](O)C[C@@H]1CC[C@@H]1[C@@H]2CC[C@]2(C)/C(=N\O)CC[C@@H]12 | -1.91 | –
COC(=O)[C@H]1CC[C@H]2[C@@H]3CC[C@H]4C[C@H](O)CC[C@]4(C)[C@H]3CC[C@]12C | 3.6 | –
CC(=O)[C@H]1CC[C@H]2[C@@H]3CC[C@@H]4C[C@H](O)CC[C@]4(C)[C@H]3C[C@H](O)[C@]12C | -2.58 | –
CC(=O)OCC(=O)[C@H]1CC[C@H]2[C@@H]3CC[C@H]4C[C@H](O)CC[C@]4(C)[C@H]3CC[C@]12C | 12.2 | –
CC(=O)[C@H]1CC[C@H]2[C@@H]3CCC4=CC(=O)CC[C@]4(C)[C@H]3CC[C@]12C [PROGESTERONE] | -1.8 | –
C[C@]12CC[C@@H](O)C[C@@H]1CC[C@@H]1[C@@H]2CC[C@]2(C)[C@@H](C(=O)COS(C)(=O)=O)CC[C@@H]12 | 7.9 | –
C[C@]12CC[C@@H](O)C[C@H]1CC[C@@H]1[C@@H]2CC[C@]2(C)C(=O)CC[C@@H]12 [ETIOCHOLANOLONE] | 4.9 | –
CC(=O)C1CC[C@H]2[C@@H]3CC[C@H]4C/C(=N\O)CCC4(C)[C@H]3CCC12C (some centres undefined) | -3.26 | –
